Laboratory results reported in ChEMBL document CHEMBL1141963, “Ketene aminal-based lactam derivatives as a novel class of orally active FXa inhibitors” (Bioorg Med Chem Lett, 2005).

Columns and labels:
Coagulation factor X [1] = biological target: T1, Coagulation factor X (Homo sapiens, UniProt P00742); test: Inhibitory activity against human FXa
Target sequence in this assay (P00742 41-179 limits assumed): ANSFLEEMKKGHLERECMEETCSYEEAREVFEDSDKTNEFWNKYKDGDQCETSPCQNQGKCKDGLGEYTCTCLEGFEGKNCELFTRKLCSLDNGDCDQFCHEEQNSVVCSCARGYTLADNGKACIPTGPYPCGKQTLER
Target sequence in this assay (P00742 235-488 limits assumed): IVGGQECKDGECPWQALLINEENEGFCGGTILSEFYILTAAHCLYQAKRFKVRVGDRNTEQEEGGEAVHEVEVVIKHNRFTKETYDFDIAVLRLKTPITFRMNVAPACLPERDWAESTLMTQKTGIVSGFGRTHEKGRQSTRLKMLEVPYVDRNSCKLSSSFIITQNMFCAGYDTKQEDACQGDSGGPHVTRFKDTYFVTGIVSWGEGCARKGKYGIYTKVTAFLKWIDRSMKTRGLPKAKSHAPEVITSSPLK

[2] = Binding affinity to trypsin; design: species or system Homo sapiens
In short: (§1)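 Human enzymes, each assayed against a low-molecular-weight synthetic substrate. Ki was calculated from IC50 assuming competitive inhibition, as Ki = IC50/(1 + [S]/Km), where [S] is the substrate concentration in the assay and Km the substrate's Michaelis constant. Values are averages of two independent determinations.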

Prothrombin = Prothrombin (Homo sapiens, UniProt P00734); test: Binding affinity to thrombin; in short: as §1
Plasma kallikrein = Plasma kallikrein (Homo sapiens, UniProt P03952); test: Binding affinity to plasma kallikrein; in short: as §1
Sequence of Plasma kallikrein (P03952 20-390 limits assumed): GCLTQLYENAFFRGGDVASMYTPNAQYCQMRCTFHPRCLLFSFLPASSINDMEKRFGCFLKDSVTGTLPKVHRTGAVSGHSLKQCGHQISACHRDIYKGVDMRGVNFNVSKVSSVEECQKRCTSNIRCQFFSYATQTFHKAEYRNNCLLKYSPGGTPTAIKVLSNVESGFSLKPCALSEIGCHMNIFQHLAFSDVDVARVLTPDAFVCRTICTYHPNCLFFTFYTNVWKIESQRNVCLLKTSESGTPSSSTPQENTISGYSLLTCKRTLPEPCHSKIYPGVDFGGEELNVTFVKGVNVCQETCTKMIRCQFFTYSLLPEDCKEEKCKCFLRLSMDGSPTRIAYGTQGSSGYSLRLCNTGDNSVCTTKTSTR
Sequence of Plasma kallikrein (P03952 391-638 limits assumed): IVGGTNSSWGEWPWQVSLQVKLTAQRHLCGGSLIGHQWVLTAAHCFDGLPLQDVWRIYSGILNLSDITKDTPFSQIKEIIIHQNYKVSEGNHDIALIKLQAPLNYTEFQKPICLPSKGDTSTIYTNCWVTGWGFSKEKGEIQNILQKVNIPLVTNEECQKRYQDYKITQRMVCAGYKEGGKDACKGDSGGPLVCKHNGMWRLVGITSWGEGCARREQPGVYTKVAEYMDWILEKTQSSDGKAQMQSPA

[3] = biological target: Urokinase-type plasminogen activator (Homo sapiens, UniProt P00749); test: Binding affinity to urokinase; in short: as §1
Plasminogen = Plasminogen (Homo sapiens, UniProt P00747); test: Binding affinity to plasmin; in short: as §1
Sequence of Plasminogen (P00747 97-580 limits assumed): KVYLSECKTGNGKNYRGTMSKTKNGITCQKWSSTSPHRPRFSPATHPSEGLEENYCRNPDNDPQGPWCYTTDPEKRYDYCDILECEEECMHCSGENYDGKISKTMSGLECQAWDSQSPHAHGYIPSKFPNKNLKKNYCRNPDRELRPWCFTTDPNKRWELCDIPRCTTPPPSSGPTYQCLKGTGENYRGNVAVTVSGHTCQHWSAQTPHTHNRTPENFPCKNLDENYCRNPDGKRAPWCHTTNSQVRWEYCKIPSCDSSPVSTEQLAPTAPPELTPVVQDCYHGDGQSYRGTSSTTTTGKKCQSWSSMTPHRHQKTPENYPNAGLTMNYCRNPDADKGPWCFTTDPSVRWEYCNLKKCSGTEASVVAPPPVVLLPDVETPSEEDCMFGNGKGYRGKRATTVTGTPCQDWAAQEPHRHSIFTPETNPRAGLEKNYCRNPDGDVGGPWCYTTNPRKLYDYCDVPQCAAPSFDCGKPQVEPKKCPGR
Sequence of Plasminogen (P00747 581-810 limits assumed): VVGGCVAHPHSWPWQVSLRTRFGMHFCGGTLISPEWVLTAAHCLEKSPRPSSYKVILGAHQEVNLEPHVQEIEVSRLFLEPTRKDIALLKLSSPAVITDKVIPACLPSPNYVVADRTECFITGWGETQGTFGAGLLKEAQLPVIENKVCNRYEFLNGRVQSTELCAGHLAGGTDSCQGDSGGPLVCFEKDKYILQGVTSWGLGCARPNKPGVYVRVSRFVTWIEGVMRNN

[4] = biological target: Tissue-type plasminogen activator (Homo sapiens, UniProt P00750); test: Binding affinity to tPA; in short: as §1
Sequence of Tissue-type plasminogen activator (P00750 whole entry): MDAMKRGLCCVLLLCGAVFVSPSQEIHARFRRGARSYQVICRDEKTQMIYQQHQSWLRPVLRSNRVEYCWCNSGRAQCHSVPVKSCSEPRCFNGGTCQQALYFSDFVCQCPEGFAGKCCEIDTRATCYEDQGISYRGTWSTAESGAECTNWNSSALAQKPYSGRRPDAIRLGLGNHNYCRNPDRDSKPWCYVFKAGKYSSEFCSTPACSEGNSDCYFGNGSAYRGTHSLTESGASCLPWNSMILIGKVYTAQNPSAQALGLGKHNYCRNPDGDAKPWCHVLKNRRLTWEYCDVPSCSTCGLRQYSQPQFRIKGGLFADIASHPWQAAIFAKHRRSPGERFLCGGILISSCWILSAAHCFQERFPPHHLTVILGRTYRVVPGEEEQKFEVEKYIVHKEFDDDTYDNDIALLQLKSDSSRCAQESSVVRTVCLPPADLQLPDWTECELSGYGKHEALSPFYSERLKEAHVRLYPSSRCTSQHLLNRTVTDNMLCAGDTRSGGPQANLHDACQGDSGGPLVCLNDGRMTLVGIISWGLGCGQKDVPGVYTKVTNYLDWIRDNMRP

[5] = biological target: Vitamin K-dependent protein C (Homo sapiens, UniProt P04070); test: Binding affinity to activated protein C; in short: as §1
Sequence of Vitamin K-dependent protein C (P04070 43-197 limits assumed): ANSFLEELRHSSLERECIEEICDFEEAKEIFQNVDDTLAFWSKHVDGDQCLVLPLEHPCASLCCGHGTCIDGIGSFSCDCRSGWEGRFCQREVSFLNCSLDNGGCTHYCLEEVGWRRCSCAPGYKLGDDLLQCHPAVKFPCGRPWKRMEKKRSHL
Sequence of Vitamin K-dependent protein C (P04070 212-461 limits assumed): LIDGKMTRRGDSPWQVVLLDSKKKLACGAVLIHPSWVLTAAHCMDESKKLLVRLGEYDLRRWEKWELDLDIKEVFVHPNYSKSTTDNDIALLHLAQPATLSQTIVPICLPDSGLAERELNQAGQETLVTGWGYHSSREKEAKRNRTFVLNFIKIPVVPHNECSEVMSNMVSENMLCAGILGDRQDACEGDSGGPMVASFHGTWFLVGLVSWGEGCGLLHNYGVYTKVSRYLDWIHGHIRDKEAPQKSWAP

Coagulation factor IX = Coagulation factor IX (Homo sapiens, UniProt P00740); test: Binding affinity to factor IXa; in short: as §1
Sequence of Coagulation factor IX (P00740 47-191 limits assumed): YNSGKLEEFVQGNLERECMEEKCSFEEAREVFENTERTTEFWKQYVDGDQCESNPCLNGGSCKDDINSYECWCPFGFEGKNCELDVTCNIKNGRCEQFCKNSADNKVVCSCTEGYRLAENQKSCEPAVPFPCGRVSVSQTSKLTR
Sequence of Coagulation factor IX (P00740 227-461 limits assumed): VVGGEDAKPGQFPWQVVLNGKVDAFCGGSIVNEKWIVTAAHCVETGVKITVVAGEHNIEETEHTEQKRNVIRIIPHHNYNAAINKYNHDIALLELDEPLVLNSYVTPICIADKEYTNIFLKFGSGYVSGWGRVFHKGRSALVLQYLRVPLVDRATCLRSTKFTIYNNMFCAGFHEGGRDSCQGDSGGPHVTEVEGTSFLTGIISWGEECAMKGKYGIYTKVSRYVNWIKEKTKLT

Coagulation factor VII = biological target: T2, Coagulation factor VII (Homo sapiens, UniProt P08709); test: Binding affinity to factor VIIa; in short: as §1
T2 sequence (P08709 whole entry): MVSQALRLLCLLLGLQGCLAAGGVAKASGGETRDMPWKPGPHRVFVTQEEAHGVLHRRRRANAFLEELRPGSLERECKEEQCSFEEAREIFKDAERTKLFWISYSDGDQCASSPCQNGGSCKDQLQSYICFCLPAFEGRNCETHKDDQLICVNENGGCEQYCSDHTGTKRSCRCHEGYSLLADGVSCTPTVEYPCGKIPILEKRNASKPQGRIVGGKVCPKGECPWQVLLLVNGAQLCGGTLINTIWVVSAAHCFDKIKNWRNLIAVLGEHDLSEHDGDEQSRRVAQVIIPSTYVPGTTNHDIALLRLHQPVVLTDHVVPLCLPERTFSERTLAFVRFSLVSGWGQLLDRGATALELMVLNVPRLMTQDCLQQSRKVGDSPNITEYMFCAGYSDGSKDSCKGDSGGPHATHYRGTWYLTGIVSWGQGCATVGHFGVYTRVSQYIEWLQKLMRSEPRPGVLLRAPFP

Chymotrypsinogen B = Chymotrypsinogen B (Homo sapiens, UniProt P17538); test: Binding affinity to chymotrypsin; in short: as §1
Sequence of Chymotrypsinogen B (P17538 34-164 limits assumed, other chains not shown): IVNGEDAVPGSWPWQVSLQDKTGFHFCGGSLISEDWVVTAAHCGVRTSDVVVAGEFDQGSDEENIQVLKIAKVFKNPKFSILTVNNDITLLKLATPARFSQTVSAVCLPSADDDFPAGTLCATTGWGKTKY
Sequence of Chymotrypsinogen B (P17538 167-263 limits assumed, other chains not shown): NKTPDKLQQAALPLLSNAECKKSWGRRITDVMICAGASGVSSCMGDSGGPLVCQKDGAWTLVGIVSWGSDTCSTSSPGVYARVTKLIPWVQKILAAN

Coagulation factor X [6] = biological target: T1, Coagulation factor X; test: Anticoagulant potency in human plasma as measured by prothrombin time
Target sequence in this assay (P00742 whole entry, looked up): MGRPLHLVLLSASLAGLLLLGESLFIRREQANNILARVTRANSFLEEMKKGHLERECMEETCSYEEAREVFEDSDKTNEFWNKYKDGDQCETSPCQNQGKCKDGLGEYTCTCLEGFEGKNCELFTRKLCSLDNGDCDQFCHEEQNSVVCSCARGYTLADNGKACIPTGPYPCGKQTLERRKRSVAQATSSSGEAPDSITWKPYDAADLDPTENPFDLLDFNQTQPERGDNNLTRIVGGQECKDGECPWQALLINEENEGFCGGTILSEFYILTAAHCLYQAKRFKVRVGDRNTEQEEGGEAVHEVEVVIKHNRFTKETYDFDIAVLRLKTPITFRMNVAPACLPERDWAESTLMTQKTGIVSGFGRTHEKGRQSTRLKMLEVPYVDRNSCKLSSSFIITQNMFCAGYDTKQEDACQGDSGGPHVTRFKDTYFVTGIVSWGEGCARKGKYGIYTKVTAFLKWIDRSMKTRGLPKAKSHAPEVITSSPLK

SMILES	IC50 (Coagulation factor X [1]) [nM]	2PT (Coagulation factor X [6]) [µM]	also measured
CN(C)c1ccc(N/C(=C\[N+](=O)[O-])N[C@H]2CCCCN(CC(=O)N3CCCC3)C2=O)cc1	> 34000		
COc1ccc(N/C(=C\[N+](=O)[O-])N[C@H]2CCCCN(CC(=O)N3CCCC3)C2=O)cc1	3100		
Cc1cc2cc(NC(=N/[C@H]3CCCCN(CC(=O)N4CCCC4)C3=O)/C(C#N)=C(\O)OCCCCO)ccc2o1	10	10	Ki (Coagulation factor X [1]): 12 nM; Ki [2]: > 5000 nM; Ki (Prothrombin): 6300 nM; Ki (Plasma kallikrein): > 19400 nM; Ki [3]: > 14000 nM; Ki (Plasminogen): > 22000 nM; Ki [4]: 16000 nM; Ki [5]: > 21500 nM; Ki (Coagulation factor IX): > 10000 nM; Ki (Coagulation factor VII): > 55000 nM; Ki (Chymotrypsinogen B): 9420 nM
Cc1cc2cc(NC(=N/[C@H]3CCCCN(CC(=O)N4CCCC4)C3=O)/C(C#N)=C(\O)c3ccc(Cl)cc3)ccc2o1	13	62	
O=C(CN1CCCC[C@H](N/C(=C/[N+](=O)[O-])Nc2ccccc2)C1=O)N1CCCC1	16500		
Cc1cc2cc(N/C(N[C@H]3CCCCN(CC(=O)N4CCCC4)C3=O)=C(/C#N)C(N)=O)ccc2o1	17	13	
Cc1cc2cc(N/C(N[C@H]3CCCCN(CC(=O)N4CCCC4)C3=O)=C(/C#N)S(C)(=O)=O)ccc2o1	46	24	
Cc1ccc(N/C(=C\[N+](=O)[O-])N[C@H]2CCCCN(CC(=O)N3CCCC3)C2=O)cc1	> 34000		
O=C(CN1CCCC[C@H](N/C(=C/[N+](=O)[O-])Nc2ccc3ccccc3c2)C1=O)N1CCCC1	1000		
CCO/C(O)=C(C#N)/C(=N\[C@H]1CCCCN(CC(=O)N2CCCC2)C1=O)Nc1ccc2oc(C)cc2c1	24	31	
Cc1cc2cc(N/C(N[C@H]3CCCCN(CC(=O)N4CCCC4)C3=O)=C(/C#N)S(=O)(=O)C(C)C)ccc2o1	647		
Cc1cc2cc(N/C(N[C@H]3CCCCN(CC(=O)N4CCCC4)C3=O)=C(/C#N)C(=O)N3CCC(C)CC3)ccc2o1	57	21	
Cc1cc2cc(N/C(=C\[N+](=O)[O-])N[C@H]3CCCCN(CC(=O)N4CCCC4)C3=O)ccc2o1	51		
Cc1cc2cc(NC(=N/[C@H]3CCCCN(CC(=O)N4CCCC4)C3=O)/C(C#N)=C(\O)OC(C)(C)C)ccc2o1	57	60	
CN(C)c1cccc(N/C(=C\[N+](=O)[O-])N[C@H]2CCCCN(CC(=O)N3CCCC3)C2=O)c1	2100		
CCOP(=O)(OCC)/C(C#N)=C(\Nc1ccc2oc(C)cc2c1)N[C@H]1CCCCN(CC(=O)N2CCCC2)C1=O	658	> 60	
O=C(CN1CCCC[C@H](N/C(=C/[N+](=O)[O-])Nc2ccc3c(c2)CCO3)C1=O)N1CCCC1	1500		
COc1ccc(N/C(=C\[N+](=O)[O-])N[C@H]2CCCCN(CC(=O)N3CCCC3)C2=O)cc1C	3400		
O=C(CN1CCCC[C@H](N/C(=C/[N+](=O)[O-])Nc2ccc3occc3c2)C1=O)N1CCCC1	539		
Cc1cc2cc(NC(/C=C(\O)c3nccs3)=N/[C@H]3CCCCN(CC(=O)N4CCCC4)C3=O)ccc2o1	10	31	
COc1cccc(N/C(=C\[N+](=O)[O-])N[C@H]2CCCCN(CC(=O)N3CCCC3)C2=O)c1	6700		
COc1ccc(/C(O)=C(C#N)/C(=N\[C@H]2CCCCN(CC(=O)N3CCCC3)C2=O)Nc2ccc3oc(C)cc3c2)cc1	13	36	
Cc1cc2cc(N/C(N[C@H]3CCCCN(CC(=O)N4CCCC4)C3=O)=C(/C#N)C(=O)NC(N)=O)ccc2o1	13	7	
